SIRT5 block: SIRT5 desuccinylase inhibitors, primary screen, biochemical, fluorescence imaging, single point, set 5 | inhibition, % at 15 µM | NAD-dependent protein deacylase sirtuin-5, mitochondrial (Homo sapiens), Q9NXA8 | Purified SirT5, succinyl-peptide AMC, trypsin-coupled fluorescence | hit rate 1.1% among 330,000 | AID 652115, 2013; in the data active means inhibition above about 15%
Target sequence (Q9NXA8 whole entry, looked up): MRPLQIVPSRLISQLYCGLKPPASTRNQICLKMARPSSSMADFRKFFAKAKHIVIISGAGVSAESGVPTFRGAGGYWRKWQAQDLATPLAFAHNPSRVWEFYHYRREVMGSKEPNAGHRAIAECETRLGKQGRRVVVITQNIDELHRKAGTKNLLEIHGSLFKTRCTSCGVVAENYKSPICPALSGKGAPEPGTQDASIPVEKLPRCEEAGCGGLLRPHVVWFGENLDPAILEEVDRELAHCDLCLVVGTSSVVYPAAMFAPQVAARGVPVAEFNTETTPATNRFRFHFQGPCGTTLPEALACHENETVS
FGF22 binding: binders of human FGF22 protein, primary screen, FGF22 synaptogenesis inhibitor project, biophysical, thermal shift, single point | recombinant FGF22 thermal shift, SYPRO orange fluorescence; percent of sucrose octasulfate shift, DMSO zero | activity (Tm shift, normalised), % at 9.99 µM | Fibroblast growth factor 22 (Homo sapiens), Q9HCT0 | hit rate 1.5% among 340,000;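 active means mean Tm shift, scaled 0 neutral to 100 positive control, at about 1.3% or above, every replicate too, limit read from the data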
Target sequence (Q9HCT0 whole entry, looked up): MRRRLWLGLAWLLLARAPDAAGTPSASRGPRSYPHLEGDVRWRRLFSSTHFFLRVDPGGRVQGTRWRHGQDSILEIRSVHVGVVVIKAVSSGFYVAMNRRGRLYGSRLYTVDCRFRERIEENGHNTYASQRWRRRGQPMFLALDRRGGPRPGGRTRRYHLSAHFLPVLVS
FN deposition inh: inhibitors of fibronectin matrix deposition, primary screen, AH1F cells, Alexa488-fibronectin fluorescence, plate reader; hit rate 0.086% among 350,000; AH1F fibroblasts, overnight; inhibition, % at 12.6 µM;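 active means mean inhibition across replicates of 30% or more, regardless of how many single replicates reach that level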;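 further: positive control wells lacked labelled fibronectin entirely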
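Material – AH1F fibroblast monolayer, labelled fibronectin deposition · Reagent – labelled fibronectin 24 nM · Timing – 1 h adhesion, overnight exposure · Measured by – fluorescence at 485 nm excitation, 525 nm emission · Read-out – inhibition of fibronectin deposition signal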
ARNT-TACC3 inh: disruptors of ARNT/TACC3 protein interaction, primary screen, biochemical, AlphaScreen, single concentration; Transforming acidic coiled-coil-containing protein 3 (Homo sapiens), Q9Y6A5; AlphaScreen His-ARNT PAS-B/GST-TACC3 binding, luminescence; TACC3 fragment carries E629A point mutation; inhibition, % at 9.99 µM; hit rate 0.66% among 390,000; AID 623870, 2012;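 active means mean inhibition of replicates at least 50% and at least half of replicates each reaching 50%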;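 further: 0% = complete ARNT plus TACC3 wells and 100% = ARNT alone without TACC3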
DENV2 CPE rescue: inhibitors of DENV2 cytopathic effect, primary screen, cell-based, plate reader, single concentration | DENV2-infected cells, cytopathic effect rescue | CPE inhibition, % at 9.99 µM | hit rate 1.7% among 350,000; in the data active means CPE inhibition above about 20%, passing the limit was not always enough; tested in BHK-21 cells;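 further: 0% = median of neutral control wells and 100% = median of positive control wells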
XiGFP reactiv: activators of inactive X chromosome reactivation, primary screen, imaging, XiGFP fibroblasts, GFP high-content imaging, set 2; XiGFP mouse fibroblasts, % GFP-positive cells imaging, 3 d; cells co-treated with 5-aza-dC sensitizer; scaled so ellipticine positive control = 100%; activation, % at 7.58 µM; hit rate 0.055% among 360,000;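 active means mean normalized replicate activation at least 10% and every replicate at or above 10%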;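 further: 0% = median of on-plate neutral control wells and 100% = ellipticine 6 µM median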
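Material: XiGFP fibroblasts, SV40-immortalized. Buffer or medium: DMEM plus 5-aza-dC sensitizer. Compound: single concentration per compound, delivered by pin transfer. Times: 3 days compound exposure. Controls: ellipticine 6 µM.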
AlphaScreen ctr: AlphaScreen signal interference compounds, dose response, artefact control for ARNT-TACC3 interaction inhibitor project, biochemical, luminescence, cherry-pick; AC50, µM (doses to about 68 µM), for inactives: at the top dose activity change, negative = signal decrease; His-ARNT PASB-GST AlphaScreen artifact counter-screen; shares compounds with ARNT-TACC3 inh; hit rate 50% among 1,200;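 active means every separate test run was called active for a drop in luminescence, with AC50 within twice the top valid dose, actives reach about 71 µM in these data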
Active calls of the source: *; . = not tested or not shown; + = active, no number; [ ] = another dose, or the depositor's remark. Sampled rows, rich in hits. Any-hit rate of the full collection: about 3.8%.

SMILES | SIRT5 block | FGF22 binding | FN deposition inh | ARNT-TACC3 inh | DENV2 CPE rescue | XiGFP reactiv | AlphaScreen ctr
C[C@@H]1CN([C@H](C)CO)C(=O)Cc2cc(NC(=O)Nc3ccc4c(c3)OCO4)ccc2O[C@@H]1CN(C)C(=O)Nc1ccc2c(c1)OCO2 | -0.1 | -0.3 | . | 2.0 | 2.2 | 0.2 | .
C/C=C/c1ccc2c(c1)O[C@@H](CN(C)C(=O)Nc1cc(F)ccc1F)[C@H](C)CN([C@@H](C)CO)S2(=O)=O | 3.9 | -0.4 | . | -1.5 | -2.9 | 0.0 | .
C[C@@H]1CN([C@@H](C)CO)C(=O)c2cc(NC(=O)CCN3CCOCC3)ccc2O[C@@H]1CN(C)Cc1ccncc1 | -8.1 | -0.2 | . | 50.8* | 0.3 | 0.3 | -6.8%[38 µM]
CCOC(=O)/C=C(\C)Sc1cc(=O)oc2ccccc12 | . | . | -2.5 | -0.7 | . | . | .
S=c1[nH]nc(-c2cc3c(s2)-c2ccccc2CC3)o1 | . | . | . | 69.7* | . | . | -21.0%
O=C(Nc1ccc2c(c1)[C@@H]1C[C@H](CC(=O)N3CCc4ccccc4C3)O[C@@H](CO)[C@@H]1O2)c1ccc2c(c1)OCO2 | 4.2 | 0.0 | 8.5 | 51.2* | 2.0 | 0.3 | 49.5µM*
C[C@@H]1CN([C@@H](C)CO)C(=O)c2cc(NC(=O)C3CCCCC3)ccc2O[C@@H](C)CCCCO[C@@H]1CN(C)C(=O)NC1CCCCC1 | -1.5 | 0.1 | . | + | . | -0.6 | -5.4%[38 µM]
CCC1CCCCN1S(=O)(=O)c1ccc(NC(=O)CSc2ncccc2C(=O)O)cc1 (configuration not stated) | . | . | . | 44.4* | . | . | 13.7µM*
Cc1ccccc1-n1c(SCC(=O)Nc2ccc3c(c2)OCO3)nnc1-c1ccccn1 | . | . | 20.2 | 60.7* | . | . | -30.7%
COCCNC(=O)C[C@H]1C[C@H]2c3cc(NC(=O)c4ccc5c(c4)OCO5)ccc3O[C@H]2[C@H](CO)O1 | 1.7 | 0.2 | . | 3.3 | -4.7 | 0.0 | .
CC(=O)Nc1ccc(/C=N/NC(=O)CNS(=O)(=O)c2ccccc2)cc1 | 0.2 | -0.3 | -3.0 | . | -0.9 | 0.0 | .
Cc1cc(C(=O)N/N=C/c2ccccn2)n[nH]1 | -4.5 | 0.3 | -2.6 | . | . | 0.0 | .
COC(=O)C[C@H]1CC[C@H]2[C@@H](COc3ccc(NC(=O)c4ccccc4F)cc3C(=O)N2C)O1 | -4.2 | . | -13.5 | . | 8.7 | 0.3 | .
CCCCC(=O)NC(c1ccc(N(C)C)cc1)c1ccc2cccnc2c1O (configuration not stated) | -1.0 | -0.3 | 12.4 | 60.3* | -14.4 | 1.5 | 11.4µM*
CN1CCC(n2[nH]c(-c3ccccc3)c(Cc3ccccc3)c2=O)CC1 | . | 0.7 | 1.3 | + | 12.5 | 0.1 | -7.2%
COc1cccc(NC(=O)N2CCc3nc(Nc4ccc(C(C)C)cc4)ncc3C2)c1 | . | -0.1 | -0.4 | . | -10.4 | -0.1 | .
Cc1ccc(S(=O)(=O)Nc2cccc3c2O[C@@H](CN(C)Cc2ccccc2)[C@H](C)CN([C@@H](C)CO)C3=O)cc1 | 0.3 | 0.0 | . | 0.2 | 16.8 | -0.5 | .
Nn1c(SC/C=C/c2ccccc2)nnc1-c1ccccn1 | . | . | -1.4 | 53.6* | . | . | 59.9µM*
Cc1noc(C)c1NC(=O)Nc1ccc2c(c1)C(=O)N([C@H](C)CO)C[C@@H](C)[C@@H](CN(C)C(=O)C1CCCCC1)OCCCC[C@@H](C)O2 | -0.9 | 0.4 | . | -12.0 | -2.0 | -0.1 | .
COc1ccccc1NC(=O)N(C)C[C@@H]1Oc2ncc(C#CC(C)C)cc2C(=O)N([C@@H](C)CO)C[C@H]1C | -1.3 | -0.1 | -8.3 | 7.9 | 0.6 | -1.0 | .
N#Cc1cc2ccc(N3CCOCC3)cc2cc1C#N | -0.8 | -0.4 | . | 28.8* | 2.6 | . | -15.6%
Cc1ccc2nc(-c3ccccn3)[nH]c2c1 | -6.1 | 0.1 | -5.7 | 38.8* | -3.8 | 0.3 | -15.3%
COc1ccc(S(=O)(=O)N(C)C[C@H]2OCCCC[C@H](C)Oc3ccc(NC(=O)Nc4c(C)noc4C)cc3C(=O)N([C@@H](C)CO)C[C@H]2C)cc1 | -0.4 | -0.4 | -7.2 | -2.6 | 16.1 | 0.1 | .
Cc1ccc(S(=O)(=O)n2nc(C)c(C#N)c2N)cc1 | 6.0 | 0.0 | 1.9 | 66.9* | -2.4 | 0.0 | 1.7%
CC=Cc1ccc2n(c1=O)C[C@H]1[C@H](CO)[C@@H](C(=O)NCC)N(Cc3cocn3)[C@@H]21 (mixture of isomers) | -10.2 | 0.0 | . | 0.0 | -3.6 | 0.0 | .
SMILES | SIRT5 block | FGF22 binding | FN deposition inh | ARNT-TACC3 inh | DENV2 CPE rescue | XiGFP reactiv | AlphaScreen ctr
COc1ccc(S(=O)(=O)N(C)C[C@@H]2Oc3cc(C#CC4CCCCC4)ccc3S(=O)(=O)N([C@@H](C)CO)C[C@@H]2C)cc1 | 1.4 | 0.0 | -12.1 | -3.9 | -16.4 | -1.0 | .
CC(C)C#Cc1cnc2c(c1)C(=O)N([C@@H](C)CO)C[C@@H](C)[C@H](CN(C)C(=O)c1ccccn1)O2 | 0.0 | 0.1 | -5.9 | -3.1 | 11.9 | 0.0 | .
O=C(Nc1nnc(C2CC2)o1)c1ccc(S(=O)(=O)N2CCCCC2)cc1 | 0.4 | -0.2 | 0.9 | 50.7* | -2.2 | -0.1 | -38.5%
O=C(C[C@H]1CC[C@H](NS(=O)(=O)c2ccc(F)cc2)[C@@H](CO)O1)N1CCc2ccccc2C1 | 1.8 | 0.9 | . | 4.2 | 15.1 | -0.6 | .
COc1ccc(C(=O)Nc2ccc3c(c2)C(=O)N(C)C[C@@H](OC)[C@H](C)CN(C(C)=O)[C@H](C)CO3)cc1 | -1.5 | -0.5 | 5.2 | 30.6 | -8.7 | 0.2 | .
CCCN(C(=O)Cc1nc(N)n[nH]1)C1(C(=O)Nc2ccccc2C)CCCCC1 | . | . | . | 50.3* | . | . | -13.2%
C#CCOc1ccc(OC)cc1C(c1c(C)[nH][nH]c1=O)c1c(C)[nH][nH]c1=O | . | . | . | 36.6* | . | . | 1.9%
O=C(C1=C(O)C(=O)N(Cc2ccccc2)C1c1ccncc1)c1ccco1 (configuration not stated) | . | . | . | 21.0* | . | . | -3.3%
O=C(Nc1ccccc1C(=O)Nc1ccccc1C(=O)O)c1ccccc1 | 0.4 | 0.4 | -2.7 | 73.9* | -4.8 | 0.1 | 26.2µM*
COc1cc2c(cc1OC)-c1cc(Nc3cccc(C)c3)nc(=O)n1CC2 | -6.2 | -0.2 | 15.3 | 52.6* | 9.4 | 0.2 | -0.1%
CC(C)(C)OC(=O)N1CCN(Cc2ccc(O)c3ncccc23)CC1 | . | . | . | . | . | . | 1.1µM*
Cc1nc2ncccn2c1-c1csc(Nc2ccc(O)cc2)n1 | 0.0 | 41.8 | . | 68.3* | 4.6 | 0.0 | 21.7µM*
NC1=NN=C(N2N=C(c3ccco3)CC2(O)C(F)(F)F)n2ncnc2C1 (configuration not stated) | -5.4 | 41.7 | -1.6 | 72.9* | . | 0.0 | -22.2%
Cc1noc(C)c1NC(=O)Nc1ccc2c(c1)C(=O)N([C@H](C)CO)C[C@H](C)[C@@H](CN(C)C(=O)c1ccccc1)OCCCC[C@H](C)O2 | -4.1 | -0.5 | . | -11.5 | 0.7 | 0.0 | .

Screening results deposited in PubChem by Broad Institute.
